Values after ≈ are worked out from the molar mass of the structure shown.
Columns and labels:
[1] = system: Mycobacterium tuberculosis; experiment: Antimycobacterial activity against Mycobacterium tuberculosis H37Rv by agar dilution method; assay type: functional
Summary of the method: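 Agar dilution MIC on Middlebrook 7H11 agar supplemented with OADC, following NCCLS-like procedure; determined in duplicate.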

[2] = system: Vero; experiment: Cytotoxicity against african green monkey Vero cells after 72 hrs by MTT assay; assay type: cell-based; conditions: Chlorocebus sabaeus
Summary of the method: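 Vero monkey kidney cells exposed to compounds by serial double dilution up to 62.5 µg/mL for 72 h. Viability read from cellular MTT conversion to formazan (Cell Titer 96 non-radioactive proliferation assay); IC50 reported.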

[3] = Selectivity index, ratio of IC50 for african green monkey Vero cells to MIC for Mycobacterium tuberculosis H37Rv; assay type: functional
[4] = system: Mycobacterium tuberculosis; experiment: Antimycobacterial activity against Mycobacterium tuberculosis ATCC 35801 infected in CD1 mouse assessed as bacterial load in lungs at 25 mg/kg, ip administered 10 days postinfection for 10 days measured after 35 days of infection (Rvb=7.99 +/- 0.16 log CFU); assay type: functional; conditions: route intraperitoneal
[5] = system: Mycobacterium tuberculosis; experiment: Antimycobacterial activity against Mycobacterium tuberculosis ATCC 35801 infected in CD1 mouse assessed as bacterial load in spleen at 25 mg/kg, ip administered 10 days postinfection for 10 days measured after 35 days of infection (Rvb=9.02 +/- 0.21 log CFU); assay type: functional; conditions: route intraperitoneal

Row | SMILES | MIC [1] [µM] | IC50 [2] [µM] | Selectivity Index [3] | log10cfu [4] | log10cfu [5]
1 | Cc1ccc2ccc(C(=O)NCC3=C[C@@H]4Oc5ccccc5C(=O)C4=CN3c3ncccc3C)cc2c1 | 0.41 (≈ 0.2 µg/mL) | > 128 |  |  | 
2 | Cc1cccnc1N1C=C2C(=O)c3ccccc3O[C@H]2C=C1CNC(=O)c1cccc(Cl)c1 | 1.7 (≈ 0.778 µg/mL) | > 136 |  |  | 
3 | Cc1ccc(C(=O)NCC2=C[C@@H]3Oc4ccccc4C(=O)C3=CN2c2ncc(Br)cc2Br)cc1 | 5.38 (≈ 3.13 µg/mL) |  |  |  | 
4 | Cc1cccnc1N1C=C2C(=O)c3ccccc3O[C@H]2C=C1CNC(=O)c1ccc(Cl)cc1 | 1.7 (≈ 0.778 µg/mL) | 136 |  |  | 
5 | O=C(NCC1=C[C@@H]2Oc3ccccc3C(=O)C2=CN1c1ncc(Br)cc1Br)c1ccc(Cl)cc1 | 2.95 (≈ 1.77 µg/mL) | > 104 |  |  | 
6 | O=C(COc1ccccc1)NCC1=C[C@@H]2Oc3ccccc3C(=O)C2=CN1c1ncc(Br)cc1Br | 10.5 (≈ 6.25 µg/mL) |  |  |  | 
7 | Cc1ccc(C(=O)NCC2=C[C@@H]3Oc4ccccc4C(=O)C3=CN2c2ncccc2C)cc1 | 1.78 (≈ 0.779 µg/mL) | > 143 |  |  | 
8 | O=C(NCC1=C[C@@H]2Oc3ccccc3C(=O)C2=CN1c1ncc(Br)cc1Br)c1ccc(F)cc1 | 10.7 (≈ 6.24 µg/mL) |  |  |  | 
9 | Cc1cccnc1N1C=C2C(=O)c3ccccc3O[C@H]2C=C1CNC(=O)COc1ccccc1 | 13.8 (≈ 6.25 µg/mL) |  |  |  | 
10 | O=C(NCC1=C[C@@H]2Oc3ccccc3C(=O)C2=CN1c1ncc(Br)cc1Br)c1ccc2ccccc2c1 | 2.52 (≈ 1.56 µg/mL) | 101 |  |  | 
11 | O=C(NCC1=C[C@@H]2Oc3ccccc3C(=O)C2=CN1c1ncc(Br)cc1Br)c1ccccc1 | 11 (≈ 6.25 µg/mL) |  |  |  | 
12 | Cc1ccc2ccc(C(=O)NCC3=C[C@@H]4Oc5ccccc5C(=O)C4=CN3c3ncc(Br)cc3Br)cc2c1 | 1.23 (≈ 0.777 µg/mL) | 99 |  |  | 
13 | CCc1ccc(C(=O)NCC2=C[C@@H]3Oc4ccccc4C(=O)C3=CN2c2ncccc2C)cc1 | 0.22 (≈ 0.0993 µg/mL) | > 138 | 629 | 6.88 | 6.08
14 | CCc1ccc(C(=O)NCC2=C[C@@H]3Oc4ccccc4C(=O)C3=CN2c2ncc(Br)cc2Br)cc1 | 2.6 (≈ 1.55 µg/mL) | 105 |  |  | 
15 | O=C(NCC1=C[C@@H]2Oc3ccccc3C(=O)C2=CN1c1ncc(Br)cc1Br)c1cccc(Cl)c1 | 5.2 (≈ 3.13 µg/mL) | 104 |  |  | 
16 | Cc1cccnc1N1C=C2C(=O)c3ccccc3O[C@H]2C=C1CNC(=O)c1ccc2ccccc2c1 | 0.84 (≈ 0.398 µg/mL) | 142 |  |  | 
17 | O=C(NCC1=C[C@@H]2Oc3ccccc3C(=O)C2=CN1c1ncc(Br)cc1Br)c1ccc(Cl)c(Cl)c1 | 9.82 (≈ 6.25 µg/mL) | 50.7 |  |  | 
18 | COc1ccc(C(=O)NCC2=C[C@@H]3Oc4ccccc4C(=O)C3=CN2c2ncc(Br)cc2Br)cc1 | 10.5 (≈ 6.25 µg/mL) |  |  |  | 
19 | COc1ccc(C(=O)NCC2=C[C@@H]3Oc4ccccc4C(=O)C3=CN2c2ncccc2C)cc1 | 1.72 (≈ 0.78 µg/mL) | > 138 |  |  | 
20 | Cc1cccnc1N1C=C2C(=O)c3ccccc3O[C@H]2C=C1CNC(=O)c1ccc(F)cc1 | 7.09 (≈ 3.13 µg/mL) | > 142 |  |  | 
21 | Cc1cccnc1N1C=C2C(=O)c3ccccc3O[C@H]2C=C1CNC(=O)c1ccccc1 | 7.36 (≈ 3.12 µg/mL) | > 148 |  |  | 
22 | CC[C@@H](CO)NCCN[C@@H](CC)CO [ETHAMBUTOL] | 7.63 (≈ 1.56 µg/mL) | > 306 |  |  | 
23 | NNC(=O)c1ccncc1 [ISONIAZID] | 0.36 (≈ 0.0494 µg/mL) | > 456 |  | 5.86 | 4.71
24 | CC1COc2c(N3CCN(C)CC3)c(F)cc3c(=O)c(C(=O)O)cn1c23 (centres undefined) [OFLOXACIN] | 2.13 (≈ 0.77 µg/mL) | > 155 |  |  | 
25 | CO[C@H]1/C=C/O[C@@]2(C)Oc3c(C)c(O)c4c(O)c(c(/C=N/N5CCN(C)CC5)c(O)c4c3C2=O)NC(=O)/C(C)=C\C=C\[C@H](C)[C@H](O)[C@@H](C)[C@@H](O)[C@@H](C)[C@H](OC(C)=O)[C@@H]1C [RIFAMPIN] | 0.12 (≈ 0.0988 µg/mL) | > 75.9 |  |  | 
